Measurements: PubChem BioAssay
Calls of active or inactive are those of the source. Unless noted, no stated cut-off is given here; in the data, active means inhibition above about 31%; inactive means the rest.

How the values were obtained:
[1] = HUVEC growth inhibition – cell-based, human, primary screen (AID 575;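 active means viability at or below 30% in both replicate assays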;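 further: 100% = median of untreated cell wells with 0.1% DMSO on each plate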); details: HUVEC proliferation, CellTiter-Glo luminescence, 72 h; at 10 µM; stronger effect = lower value
Procedure, shortened: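 Test system: primary human umbilical vein endothelial cells; medium: endothelial basal medium with 2% FBS plus growth supplements; dosing: 10 µM compound only; times: 72 h treatment at 37 °C; signal: CTG luminescence; read-out: % viability relative to median vehicle-well signal on each plate; control set: vehicle and MePR control wells; plate: 384-well, collagen-coated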

[2] = growth inhibitors of H69AR lung tumor, primary screen, human, duplicate replicates (AID 580;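 active means viability at or under a set limit in both replicates, limit being median viability minus 3 SD, cut at about 48% in these data, passing the limit was not always enough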;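 further: 100% = mean luminescence of untreated wells and 0% = no signal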); details: H69AR lung tumor cells viability, ATP luminescence, 72 h; at 10 µM; stronger effect = lower value
[3] = reversal of MRP1-mediated doxorubicin resistance, pilot screen, H69AR cells, doxorubicin co-treatment (AID 601;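 active means viability loss from added drug above about 55%, and viability with drug at most 40%, in both replicates, limit read from the data, passing the limit was not always enough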); details: CellTiter-Glo, 72 h, at 10 µM; for differential viability (reversal): stronger effect = higher value
[4] = 384-well plate pilot, post-Golgi transport modulator project, inhibition of yeast transport mutant growth (AID 636); details: absorbance 615 nm, about 18 h, stronger effect = higher value
[5] = growth suppression of yeast trafficking mutant, preliminary HTS, modulators of trafficking downstream of Golgi apparatus project, 1536-format plate, OD 615 nm (AID 637; in the data active means inhibition above about 30%); details: yeast transport mutant growth, absorbance 615 nm, 18 h; stronger effect = higher value
[6] = H69AR cells + 2 uM doxorubicin, measured here: viability with 2 uM doxorubicin, stronger effect = lower value
[7] = H69AR cells, compound alone cytotoxicity

Compound	viability [1]	viability [2]	differential viability (reversal) ([3]; H69AR cells + 2 uM doxorubicin)	viability [3, 6] [%]	viability [3, 7] [%]	inhibition [4]	inhibition [5]
O=C(Nc1ccccc1C(=O)N1CCOCC1)c1ccncc1	96.4% (inactive)	101% (inactive)	7.54% (inactive)	93.6	101	-1.43% (inactive)	-2.22% (inactive)
Cc1ccc(NC(=O)CSc2nnc(-c3ccccn3)n2C)cc1	115% (inactive)	91.5% (inactive)	-0.845% (inactive)	92.3	91.5	-7.73% (inactive)	-8.89% (inactive)
C/C(=N\O)c1ccc2c3c([nH]c2c1)CCCC3	25.3% (active)	88.1% (inactive)	-8.65% (inactive)	96.8	88.1	-3.77% (inactive)	-0.16% (inactive)
COc1ccc(N(CC(=O)Nc2ccc(F)c(Cl)c2)S(=O)(=O)c2c(C)noc2C)cc1	93.8% (inactive)	81.5% (inactive)	-7.84% (inactive)	89.3	81.5	-1.07% (inactive)	-6.83% (inactive)
Cc1ccccc1NC(=O)C1CCC(C)(C(=O)O)C1(C)C (stereo unspecified)	92.7% (inactive)	99.8% (inactive)	0.94% (inactive)	98.8	99.8	-0.78% (inactive)	-7.3% (inactive)
CCc1ccc(CCC(=O)Nc2ccc(C)c(C)c2)o1	102% (inactive)	95.1% (inactive)	7.16% (inactive)	87.9	95.1	-8.4% (inactive)	-3.65% (inactive)
CCCCCCn1c(CN2CCN(Cc3ccccc3)CC2)nc2c1c(=O)n(C)c(=O)n2C	86.6% (inactive)	70.9% (inactive)	38.8% (inactive)	32.1	70.9	-5.48% (inactive)	4.55% (inactive)
Cn1cccc1C(=O)NC(=O)CSc1nnc(C2CC2)n1-c1ccccc1	102% (inactive)	85.7% (inactive)	-7.28% (inactive)	93	85.7	-1.17% (inactive)	-0.63% (inactive)
CCn1c(Cc2ccccc2)nnc1SCC(=O)Nc1nc2ccccc2s1	87.9% (inactive)	104% (inactive)	4.48% (inactive)	99.9	104	-3.03% (inactive)	6.51% (inactive)
COc1cc2c(cc1NCc1ccccn1)oc1ccccc12	78% (inactive)	83.8% (inactive)	-10.3% (inactive)	94.1	83.8	-4.13% (inactive)	5.08% (inactive)
Cc1ccnc(NS(=O)(=O)c2ccc(N=CC3=C(O)CC(C)(C)CC3=O)cc2)n1	102% (inactive)	97.1% (inactive)	-0.37% (inactive)	97.5	97.1	0.92% (inactive)	-5.4% (inactive)
CC1CCN(c2nc3c(c(=O)n(C)c(=O)n3C)n2Cc2ccccc2)CC1	79.2% (inactive)	88.1% (inactive)	41.1% (inactive)	47	88.1	-2.27% (inactive)	21.6% (inactive)
O=C(CSc1nc2ccccc2o1)N1CCN(c2ccc(Cl)cc2)CC1	92.6% (inactive)	87.4% (inactive)	1.47% (inactive)	85.9	87.4	-1.56% (inactive)	6.35% (inactive)
CCOCCCNC(=O)C1CCN(S(=O)(=O)c2c(C)noc2/C=C\c2ccc(OC)cc2)CC1	99.5% (inactive)	101% (inactive)	-0.205% (inactive)	101	101	4.13% (inactive)	-3.65% (inactive)
O=C1c2ccccc2C(=O)N1CCC(=O)N1CCc2ccccc21	101% (inactive)	87.3% (inactive)	-5.43% (inactive)	92.7	87.3	-4.53% (inactive)	5.08% (inactive)
Cc1ccc(S(=O)(=O)NCCCNC(=O)N2CCOCC2)cc1	100% (inactive)	106% (inactive)	13.5% (inactive)	92.4	106	-1.05% (inactive)	3.81% (inactive)
COc1ccccc1N(CN1CCCC1=O)C(=O)c1c(F)cccc1Cl	95% (inactive)	97.5% (inactive)	-0.095% (inactive)	97.6	97.5	-5.2% (inactive)	-0.32% (inactive)
COc1cc(NC(=O)Nc2cccc(Cl)c2)c(OC)cc1NC(=O)CN1CCCCC1	20.3% (active)	3.06% (active)	-9.94% (inactive)	13	3.06	-6.27% (inactive)	-0.95% (inactive)
Cc1nc2cc(CO)ccc2n1C	93.1% (inactive)	98.1% (inactive)	9.13% (inactive)	89	98.1	-5.97% (inactive)	-1.9% (inactive)
Cc1cc(=O)oc2c(CN3CCN(C)CC3)c(O)c(Cl)cc12	101% (inactive)	90.7% (inactive)	6.16% (inactive)	84.5	90.7	-6.05% (inactive)	-0.95% (inactive)
COc1ccc(Br)cc1S(=O)(=O)N1CCOCC1	99.7% (inactive)	87.2% (inactive)	3.77% (inactive)	83.5	87.2	-2.76% (inactive)	1.75% (inactive)
CC(C)CN1C(=O)c2ccc(C(=O)Nc3nccs3)cc2C1=O	90.8% (inactive)	104% (inactive)	21.4% (inactive)	82.6	104	0.39% (inactive)	0.63% (inactive)
CCOc1ccccc1C(=O)NCc1ccc2c(c1)OCO2	88.2% (inactive)	67.4% (inactive)	-20.6% (inactive)	88.1	67.4	-7.73% (inactive)	3.02% (inactive)
